Values after ≈ are worked out from the molar mass of the structure shown.
Columns and labels:
[1] = Cytotoxicity against HEK293 cells after 24 hrs by resazurin dye-based fluorescence analysis; type: cell-based; conditions: human
Procedure, shortened: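 HEK293 cells were seeded at 3000/well in DMEM with 10% FBS and attached for 24 h at 37 °C, 5% CO₂. A compound concentration series was applied for 24 h. Resazurin was added at 10 µM for 2 h and fluorescence read at ex/em 560/590. Results are average percentage of control ± SD of duplicate wells.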

Staphylococcus aureus [2] = assay: Antibacterial activity against glycopeptide-intermediate/methicillin-resistant Staphylococcus aureus NARSA NRS1 after 18 to 20 hrs by broth microdilution assay
Staphylococcus aureus [3] = assay: microbe, parasite or virus in culture; conditions: ATCC 43300
Streptococcus pneumoniae = assay: microbe, parasite or virus in culture; conditions: ATCC 700677
Klebsiella pneumoniae [4] = assay: Antibacterial activity against multidrug-resistant Klebsiella pneumoniae ATCC 700603 after 18 to 20 hrs by broth microdilution assay; type: functional
Procedure, shortened: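 Strains were grown overnight at 37 °C with shaking in nutrient broth or MHB, diluted 50-fold in MHB and grown 1.5–3 h to mid-log. Compounds were 2-fold serially diluted in MHB at 32 to 0.015 µg/mL final (1% DMSO) with 5×10^5 CFU/mL. […] Two independent experiments of n = 2 (n = 4).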

Pseudomonas aeruginosa [5] = assay: Antibacterial activity against Pseudomonas aeruginosa ATCC 27853 after 18 to 20 hrs by broth microdilution assay; type: functional
Procedure, shortened: (§1)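 Bacteria grown overnight at 37 °C with shaking in nutrient broth or Mueller-Hinton broth (MHB). Cultures were diluted 50-fold in MHB and grown 1.5–3 h to mid-log phase, then set at 5×10^5 CFU/mL final. Compounds were 2-fold serially diluted, final 32 to 0.015 µg/mL, 1% DMSO. […] Two independent experiments of n = 2 (n = 4).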

Staphylococcus aureus [6] = assay: Antibacterial activity against vancomycin-resistant Staphylococcus aureus NARSA VRS10 after 18 to 20 hrs by broth microdilution assay
Acinetobacter baumannii [7] = assay: Antibacterial activity against Acinetobacter baumannii ATCC 19606 after 18 to 20 hrs by broth microdilution assay; type: functional; conditions: ATCC 19606 = CIP 70.34 = JCM 6841; procedure, shortened: as §1
Staphylococcus aureus [8] = assay: Antibacterial activity against glycopeptide-intermediate resistant Staphylococcus aureus NARSA NRS17 after 18 to 20 hrs by broth microdilution assay
Escherichia coli [9] = assay: Antibacterial activity against Escherichia coli ATCC 25922 after 18 to 20 hrs by broth microdilution assay; type: functional; procedure, shortened: as §1
Staphylococcus aureus [10] = assay: Antibacterial activity against methicillin-resistant Staphylococcus aureus ATCC 43300 assessed as zone of inhibition at 50 ug/disc after 20 hrs by disk diffusion assay; type: functional; conditions: ATCC 43300, 20 h, read-out: IZ
Procedure, shortened: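 Disk diffusion, 50 µg compound per disk. Bacterial suspensions were adjusted to 0.5 McFarland in 0.9% NaCl and swabbed onto nutrient agar plates. Controls were a 10 µg colistin sulphate disk, 10 µL DMSO, and a plate swabbed with saline from the dispenser.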

Cryptococcus neoformans = assay: Antifungal activity against Cryptococcus neoformans H99 ATCC 208821 after 18 to 20 hrs by broth microdilution assay; type: functional; conditions: var. grubii H99 ATCC 208821
Candida albicans = assay: Antifungal activity against Candida albicans ATCC 90028 after 18 to 20 hrs by broth microdilution assay; type: functional
Enterococcus faecium = assay: Antibacterial activity against Enterococcus faecium ATCC 700221 assessed as zone of inhibition at 50 ug/disc after 20 hrs by disk diffusion assay; type: functional; conditions: ATCC 700221, 20 h, read-out: IZ
Procedure, shortened: (§2)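 Disks loaded with 50 µg compound. Isolate suspensions were adjusted to 0.5 McFarland in 0.9% NaCl and swabbed onto nutrient agar plates, with zones of inhibition measured. Controls: 10 µg colistin sulphate disk, 10 µL DMSO, and a plate swabbed with saline from the dispenser.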

Pseudomonas aeruginosa [11] = assay: Antibacterial activity against Pseudomonas aeruginosa ATCC 27853 assessed as zone of inhibition at 50 ug/disc after 20 hrs by disk diffusion assay; type: functional; conditions: ATCC 27853, 20 h, read-out: IZ; procedure, shortened: as §2
Acinetobacter baumannii [12] = assay: Antibacterial activity against Acinetobacter baumannii ATCC 19606 assessed as zone of inhibition at 50 ug/disc after 20 hrs by disk diffusion assay; type: functional; conditions: ATCC 19606 = CIP 70.34 = JCM 6841, 20 h, read-out: IZ; procedure, shortened: as §2
Klebsiella pneumoniae [13] = assay: Antibacterial activity against Klebsiella pneumoniae ATCC 13883 assessed as zone of inhibition at 50 ug/disc after 20 hrs by disk diffusion assay; type: functional; conditions: ATCC 13883, 20 h, read-out: IZ; procedure, shortened: as §2
[14] = Drug localization in methicillin-resistant Staphylococcus aureus subsp. aureus Rosenbach ATCC 43300 at 10 ug/ml after 20 mins by confocal microscopic analysis; type: ADME
Procedure, shortened: (§3)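 MRSA ATCC 43300 was grown overnight in LB broth at 37 °C with gentle shaking, then incubated 20 min at 37 °C with 10 µg/mL fluorescent compound in LB. Cells were fixed in 4% paraformaldehyde for 20 min, wet-mounted on slides and imaged by confocal microscopy.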

[15] = Drug localization in peripheral region of […] Escherichia coli ATCC 25922 at 10 ug/ml after 20 mins by confocal microscopic analysis; type: ADME
Procedure, shortened: (§4)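 E. coli ATCC 25922 was grown overnight in LB broth at 37 °C with gentle shaking. Cells were exposed to 10 µg/mL fluorescent compound in LB for 20 min at 37 °C. Localisation was imaged by confocal microscopy, including 3D rendering.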

[16] = Drug localization in […] Escherichia coli ATCC 25922 at 10 ug/ml after 20 mins by confocal microscopic analysis; type: ADME; procedure, shortened: as §4
[17] = Drug localization in peripheral region of methicillin-resistant Staphylococcus aureus subsp. aureus Rosenbach ATCC 43300 at 10 ug/ml after 20 mins by confocal microscopic analysis; type: ADME; procedure, shortened: as §3
Staphylococcus aureus [18] = assay: Antibacterial activity against methicillin-resistant Staphylococcus aureus ATCC 43300 after 20 hrs by micro-broth dilution assay; type: functional; conditions: ATCC 43300, 20 h
Escherichia coli [19] = assay: Antibacterial activity against Escherichia coli ATCC 25922 after 20 hrs by micro-broth dilution assay; type: functional; conditions: ATCC 25922, 20 h
Pseudomonas aeruginosa [20] = assay: Antibacterial activity against Pseudomonas aeruginosa ATCC 27853 after 20 hrs by micro-broth dilution assay; type: functional; conditions: ATCC 27853, 20 h

SMILES | CC50 at 24 h [1] | MIC (Staphylococcus aureus [2]) | MIC (Staphylococcus aureus [3]) | MIC (Streptococcus pneumoniae) | MIC (Klebsiella pneumoniae [4]) | MIC (Pseudomonas aeruginosa [5]) | MIC (Staphylococcus aureus [6]) | MIC (Acinetobacter baumannii [7]) | MIC (Staphylococcus aureus [8]) | MIC (Escherichia coli [9]) | MIC (Cryptococcus neoformans) | MIC (Candida albicans) | Drug uptake [16] | also measured
CC/C(=C(\c1ccccc1)c1ccc(OCCN(C)C)cc1)c1ccccc1 [TAMOXIFEN] | 13 µg/mL (≈ 35 µM) |  |  |  |  |  |  |  |  |  |  |  |  | 
CCCCCCCC1O[C@@H]2[C@@H]3C[C@H]([C@@H]2O1)[C@@H](C(=O)NCCNC(=O)c1ccc(C(=O)NC(=N)N)[nH]1)[C@@H]3C(=O)NCCNC(=O)c1ccc(C(=O)NC(=N)N)[nH]1.Cl.Cl (some centres undefined) | > 100 µg/mL | > 128 µg/mL | > 128 µg/mL | > 128 µg/mL | > 128 µg/mL | > 128 µg/mL | 128 µg/mL | > 128 µg/mL | > 128 µg/mL | > 128 µg/mL |  |  |  | 
CCCCCCCC1O[C@@H]2[C@@H]3C[C@H]([C@@H]2O1)[C@@H](C(=O)NCCNC(=N)NCc1ccccc1)[C@@H]3C(=O)NCCNC(=N)NCc1ccccc1.Cl.Cl (some centres undefined) | > 50 µg/mL | 2 µg/mL | 2 µg/mL | 2 µg/mL | > 32 µg/mL | 32 µg/mL | 1 µg/mL | > 32 µg/mL | 1 µg/mL | 8 µg/mL | 2 µg/mL | 128 µg/mL |  | zone of inhibition at 50 µg/disc (Staphylococcus aureus [10]): 17 mm; zone of inhibition at 50 µg/disc (Enterococcus faecium): 18 mm; zone of inhibition at 50 µg/disc (Pseudomonas aeruginosa [11]): 13 mm; zone of inhibition at 50 µg/disc (Acinetobacter baumannii [12]): 10 mm; zone of inhibition at 50 µg/disc (Klebsiella pneumoniae [13]): 15 mm
CCCCCCCCCCCCCCCC1O[C@@H]2[C@@H]3C[C@H]([C@@H]2O1)[C@@H](C(=O)NCCNC(=N)NCc1ccccc1)[C@@H]3C(=O)NCCNC(=N)NCc1ccccc1.Cl.Cl (some centres undefined) | 7.8 µg/mL | 0.5 µg/mL | 0.25 µg/mL | 1 µg/mL | > 128 µg/mL | > 128 µg/mL | 0.5 µg/mL | > 128 µg/mL | 0.25 µg/mL | > 128 µg/mL |  |  |  | 
CCCNc1ccc2c3c(cccc13)C(=O)N(CCCCCCCCCCCC1O[C@@H]3[C@@H]4C[C@H]([C@@H]3O1)[C@@H](C(=O)NCCNC(=N)N)[C@@H]4C(=O)NCCNC(=N)N)C2=O.Cl.Cl (some centres undefined) | > 50 µg/mL | 4 µg/mL | 1 µg/mL | 1 µg/mL | > 32 µg/mL | > 32 µg/mL | 2 µg/mL | > 32 µg/mL | 4 µg/mL | > 32 µg/mL | 0.25 µg/mL | 128 µg/mL | Active | Drug uptake [14]: Active; Drug uptake [15]: Active; Drug uptake [17]: Active
CCCCCCCCCCCCCCCC1O[C@@H]2[C@@H]3C[C@H]([C@@H]2O1)[C@@H](C(=O)NCCNC(=N)N)[C@@H]3C(=O)NCCNC(=N)N.Cl.Cl (some centres undefined) |  |  |  |  |  |  |  |  |  |  |  |  |  | MIC (Staphylococcus aureus [18]): 1 µg/mL
CCCNc1ccc([N+](=O)[O-])c2nonc12 |  |  |  |  |  |  |  |  |  |  |  |  | Active | Drug uptake [17]: Active
Cl.Cl.N=C(N)NCCNC(=O)[C@@H]1[C@@H]2C[C@@H]([C@@H](OCc3ccc(C(F)(F)F)cc3)[C@H]2OCc2ccc(C(F)(F)F)cc2)[C@H]1C(=O)NCCNC(=N)N |  |  |  |  |  |  |  |  |  |  |  |  |  | MIC (Staphylococcus aureus [18]): 8 µg/mL; MIC (Escherichia coli [19]): 8 µg/mL; MIC (Pseudomonas aeruginosa [20]): 8 µg/mL
Cl.Cl.N=C(N)NCCNC(=O)[C@@H]1[C@@H]2C[C@@H]([C@H]3OC(CCCCCCCCCCCNc4ccc([N+](=O)[O-])c5nonc45)O[C@@H]23)[C@H]1C(=O)NCCNC(=N)N (some centres undefined) | > 50 µg/mL | 4 µg/mL | 1 µg/mL | 1 µg/mL | > 32 µg/mL | 32 µg/mL | 0.5 µg/mL | 32 µg/mL | 1 µg/mL | 8 µg/mL | 4 µg/mL | 16 µg/mL | Active | zone of inhibition at 50 µg/disc (Staphylococcus aureus [10]): 9 mm; Drug uptake [14]: Active; zone of inhibition at 50 µg/disc (Pseudomonas aeruginosa [11]): 9 mm; Drug uptake [15]: Active; Drug uptake [17]: Active; zone of inhibition at 50 µg/disc (Klebsiella pneumoniae [13]): 8.5 mm
CCCN1C(=O)c2cccc3c(N)ccc(c23)C1=O |  |  |  |  |  |  |  |  |  |  |  |  | Active | Drug uptake [14]: Active
CN[C@H](CC(C)C)C(=O)N[C@H]1C(=O)N[C@@H](CC(N)=O)C(=O)N[C@H]2C(=O)N[C@H]3C(=O)N[C@H](C(=O)N[C@H](C(=O)O)c4cc(O)cc(O)c4-c4cc3ccc4O)[C@H](O)c3ccc(c(Cl)c3)Oc3cc2cc(c3O[C@@H]2O[C@H](CO)[C@@H](O)[C@H](O)[C@H]2O[C@H]2C[C@](C)(N)[C@H](O)[C@H](C)O2)Oc2ccc(cc2Cl)[C@H]1O [VANCOMYCIN] |  |  |  | 1 µg/mL (≈ 0.69 µM) |  |  | > 64 µg/mL |  |  |  |  |  |  | 
OC(Cn1cncn1)(Cn1cncn1)c1ccc(F)cc1F [FLUCONAZOLE] |  |  |  |  |  |  |  |  |  |  | 8 µg/mL (≈ 26.1 µM) | 1 µg/mL (≈ 3.27 µM) |  | 
Cl.Cl.Cl.N=C(N)NCCNC(=O)[C@@H]1[C@@H]2C[C@@H]([C@H]3OC(CCCCCCCCCCCN)O[C@@H]23)[C@H]1C(=O)NCCNC(=N)N (some centres undefined) | > 50 µg/mL | 8 µg/mL | 16 µg/mL | 8 µg/mL | > 32 µg/mL | > 32 µg/mL | 8 µg/mL | > 32 µg/mL | 16 µg/mL | > 32 µg/mL |  |  |  | zone of inhibition at 50 µg/disc (Staphylococcus aureus [10]): 14 mm; zone of inhibition at 50 µg/disc (Pseudomonas aeruginosa [11]): 12 mm; zone of inhibition at 50 µg/disc (Acinetobacter baumannii [12]): 12 mm; zone of inhibition at 50 µg/disc (Klebsiella pneumoniae [13]): 14.5 mm

From ChEMBL document CHEMBL4325838, “Norbornane-based cationic antimicrobial peptidomimetics targeting the bacterial membrane” (Eur J Med Chem, 2018)
